Source: PMC9473745 (Cell chemical biology, 2021)
Entries after “also recorded” stand apart in the source; their conditions may differ. Read-outs that look alike come from different tables or passages of the source. Each block holds one compound with its values, some of them ahead of it.

Assays:
USP28 catalytic domain = target: T1, USP28 catalytic domain (Homo sapiens, UniProt Q96RU2); experiment: Ubiquitin rhodamine 110 kinetic assay, USP28; type: biochemical; conditions: for potency relative to AZ1: USP28 IC50 compared with AZ1
T1 sequence (Q96RU2 149-703): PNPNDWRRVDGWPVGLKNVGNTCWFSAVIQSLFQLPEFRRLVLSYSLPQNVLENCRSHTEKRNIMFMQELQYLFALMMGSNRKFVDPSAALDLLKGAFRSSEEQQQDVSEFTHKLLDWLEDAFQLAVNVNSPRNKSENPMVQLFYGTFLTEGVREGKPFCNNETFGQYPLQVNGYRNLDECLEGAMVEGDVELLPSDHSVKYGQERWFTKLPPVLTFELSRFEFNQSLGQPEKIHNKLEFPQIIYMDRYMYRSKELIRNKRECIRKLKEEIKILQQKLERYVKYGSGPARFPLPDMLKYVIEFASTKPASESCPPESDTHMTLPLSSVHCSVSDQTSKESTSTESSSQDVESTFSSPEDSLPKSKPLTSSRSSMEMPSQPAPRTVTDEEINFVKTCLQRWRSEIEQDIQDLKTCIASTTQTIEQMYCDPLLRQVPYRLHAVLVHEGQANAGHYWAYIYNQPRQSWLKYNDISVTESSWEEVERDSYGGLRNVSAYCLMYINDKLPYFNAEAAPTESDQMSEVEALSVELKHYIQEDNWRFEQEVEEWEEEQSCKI

USP28 in HEK293T lysates = experiment: Quantitative activity-based protein profiling; type: binding, human; conditions: HEK293T lysate, 250 μM compound, Ub-PA/Ub-VME probes
In short: (§1)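 HEK293T cells were lysed in NP-40/glycerol/TCEP buffer with protease and phosphatase inhibitors, and lysate was diluted to 10 mg/mL. Lysate was incubated with 250 μM test compound or DMSO for 30 min at room temperature, with a selective USP7 inhibitor as positive control. Biotin-Ub-PA and biotin-Ub-VME (1 μM each) were added for 15 min. Labelled proteins were captured on streptavidin, trypsin-digested on bead and TMT-labelled. Quantified by multidimensional LC-MS using reporter-ion protein-level values.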

[1] = tested on: USP28 in HEK293T cellular lysate; experiment: Competitive ABPP with western blot readout for USP28; type: binding, human; conditions: 1 hour pre-treatment, dose-response
In short: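 Lysate was pre-incubated with compound or DMSO for 1 h at RT. It was then labeled with 1:1 Ub-PA/Ub-VME (2 μM final) for 30 min at RT with shaking. Samples were denatured at 95°C, run on SDS-PAGE, and immunoblotted with anti-USP28 rabbit monoclonal.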

USP30 catalytic domain = target: T2, USP30 catalytic domain (Homo sapiens, UniProt Q70CQ3); experiment: Ubiquitin rhodamine 110 kinetic assay, USP30; type: biochemical
T2 sequence (Q70CQ3 65-517): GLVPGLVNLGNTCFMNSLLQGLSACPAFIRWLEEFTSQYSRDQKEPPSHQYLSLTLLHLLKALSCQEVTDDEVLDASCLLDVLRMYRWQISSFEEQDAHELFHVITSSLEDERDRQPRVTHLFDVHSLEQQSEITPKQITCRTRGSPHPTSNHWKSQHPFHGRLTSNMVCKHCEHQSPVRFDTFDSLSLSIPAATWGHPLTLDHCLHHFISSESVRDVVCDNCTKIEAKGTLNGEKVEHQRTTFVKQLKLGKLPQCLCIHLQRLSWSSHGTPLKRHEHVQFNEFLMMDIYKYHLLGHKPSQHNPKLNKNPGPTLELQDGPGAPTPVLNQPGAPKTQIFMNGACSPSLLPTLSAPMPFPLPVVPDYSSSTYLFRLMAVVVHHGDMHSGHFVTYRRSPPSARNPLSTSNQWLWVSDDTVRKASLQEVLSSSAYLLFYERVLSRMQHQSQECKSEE
In short: (§2)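 Human DUB constructs, each N-terminally 6xHis-tagged and expressed in E. coli BL21(DE3): USP7 full length (AA 1–1102), USP7 catalytic domain (AA 208–560), USP8 catalytic domain (AA 743–1110) and USP30 catalytic domain (AA 65–517). Ub-Rho110 was then added and fluorescence (ex 485/em 535 nm) read each minute over 30 min. Initial rates were normalized to no-compound wells and fitted (variable slope) for IC50; each run at least twice, SEM.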

USP8 [2] = experiment: Ubiquitin-AMC kinetic assay, USP8; type: biochemical, human; conditions: dose-response
In short: (§3)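 Same kinetic protocol as the Ub-Rho110 assay, with Ub-AMC as substrate. His-tagged catalytic domains were used: USP8 (AA 743–1110) and USP10 (AA 376–798). Read at ex 345/em 445 nm each minute over 30 min. IC50 came from initial rates normalized to no-compound wells and was compared with the Ub-Rho110 value.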

USP10 catalytic domain = USP10 catalytic domain (Homo sapiens, UniProt Q14694); experiment: Ubiquitin rhodamine 110 kinetic assay, USP10; type: biochemical; conditions: read-out: IC50 ± SEM, kinetic Ub-Rho assay, 12-point dose-response, mean ± SEM (n)
In short: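 Enzyme was the human USP10 catalytic domain (aa 376–798), N-6xHis, E. coli-expressed, purified by Ni-NTA and Superdex 200. Fluorescence (ex 485/em 535 nm) was read every minute for 30 min. Initial rates were normalized to no-compound control and fitted with a variable-slope model; runs ≥2, SEM.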

USP8 catalytic domain = target: T3, USP8 catalytic domain (Homo sapiens, UniProt P40818); experiment: Ubiquitin rhodamine 110 kinetic assay, USP8; type: biochemical; conditions: kinetic Ub-Rho assay
T3 sequence (P40818 743-1110): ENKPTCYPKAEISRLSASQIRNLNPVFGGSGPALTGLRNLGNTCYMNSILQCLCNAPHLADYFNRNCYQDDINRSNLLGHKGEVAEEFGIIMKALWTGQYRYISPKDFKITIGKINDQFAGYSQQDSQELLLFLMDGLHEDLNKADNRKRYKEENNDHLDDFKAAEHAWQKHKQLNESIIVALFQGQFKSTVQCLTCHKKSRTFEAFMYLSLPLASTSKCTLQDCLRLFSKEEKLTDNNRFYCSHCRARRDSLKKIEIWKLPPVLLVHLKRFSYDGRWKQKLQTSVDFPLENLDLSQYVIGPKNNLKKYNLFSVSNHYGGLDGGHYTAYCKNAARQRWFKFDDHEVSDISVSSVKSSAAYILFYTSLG
In short: as §2

USP10 = experiment: Ubiquitin-AMC kinetic assay, USP10; type: biochemical, human; conditions: dose-response
In short: as §3

[3] = tested on: native USP25 in HEK293T lysates; experiment: Quantitative activity-based protein profiling; type: binding, human; conditions: HEK293T lysate, 250 μM compound, Ub-PA/Ub-VME probes
In short: as §1

[4] = tested on: other DUBs detected in cell lysate; experiment: Quantitative activity-based protein profiling; type: binding, human; conditions: HEK293T lysate, 250 μM compound, Ub-PA/Ub-VME probes
In short: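 Aliquots were treated with 250 μM compound or DMSO for 30 min at RT, then processed to peptides. Peptides were TFA-acidified, C18-desalted, and TMT-labeled for 1 h at RT. Peptides were mapped to unique genes, and reporter ions were aggregated into protein-level values.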

full-length USP7 = experiment: Kinetic Ub-Rho assay, full-length USP7; type: biochemical, human; conditions: dose-response
In short: as §2

USP7 catalytic domain = USP7 catalytic domain (Homo sapiens, UniProt Q93009); experiment: Ubiquitin rhodamine 110 kinetic assay, USP7 catalytic domain; type: biochemical
In short: as §2

USP8 [5] = experiment: Ub-Rho endpoint screen of spiro indolinone expansion set, USP8; type: biochemical, human; conditions: 8-point dose-response in triplicate
In short: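 Enzyme and test compound were incubated 10 min; DMSO wells served as control. Ub-Rho110 was then added and the reaction run 30 min–3 h at room temperature depending on DUB. Stopped with assay buffer plus 0.2% TFA and read at ex 485/em 535 nm.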

USP7 = experiment: Ub-Rho endpoint screen of spiro indolinone expansion set, USP7; type: biochemical, human; conditions: 8-point dose-response in triplicate
In short: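 Enzyme and acoustically dispensed test compound were incubated 1 h; DMSO-only wells served as neutral control. Ub-Rho110 was then added and the reaction run 10 min at room temperature without a quench. Fluorescence was read at ex 485/em 535 nm.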

[6] = IC50 ± SEM, USP28, catalytic domain of the human protein, kinetic Ub-Rho assay, mean ± SEM (n)

Chain of USP7 catalytic domain (Q93009 208-560): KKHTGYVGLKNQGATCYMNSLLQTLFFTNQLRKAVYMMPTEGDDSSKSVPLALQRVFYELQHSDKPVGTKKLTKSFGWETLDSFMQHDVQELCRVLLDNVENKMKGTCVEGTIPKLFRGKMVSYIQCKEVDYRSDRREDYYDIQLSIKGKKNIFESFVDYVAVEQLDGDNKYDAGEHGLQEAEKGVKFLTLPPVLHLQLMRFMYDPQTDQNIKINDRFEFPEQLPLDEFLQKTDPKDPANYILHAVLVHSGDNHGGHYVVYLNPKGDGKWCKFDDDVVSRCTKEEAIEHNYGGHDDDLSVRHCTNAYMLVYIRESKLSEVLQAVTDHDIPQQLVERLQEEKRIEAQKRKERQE
Chain of USP10 catalytic domain (Q14694 376-798): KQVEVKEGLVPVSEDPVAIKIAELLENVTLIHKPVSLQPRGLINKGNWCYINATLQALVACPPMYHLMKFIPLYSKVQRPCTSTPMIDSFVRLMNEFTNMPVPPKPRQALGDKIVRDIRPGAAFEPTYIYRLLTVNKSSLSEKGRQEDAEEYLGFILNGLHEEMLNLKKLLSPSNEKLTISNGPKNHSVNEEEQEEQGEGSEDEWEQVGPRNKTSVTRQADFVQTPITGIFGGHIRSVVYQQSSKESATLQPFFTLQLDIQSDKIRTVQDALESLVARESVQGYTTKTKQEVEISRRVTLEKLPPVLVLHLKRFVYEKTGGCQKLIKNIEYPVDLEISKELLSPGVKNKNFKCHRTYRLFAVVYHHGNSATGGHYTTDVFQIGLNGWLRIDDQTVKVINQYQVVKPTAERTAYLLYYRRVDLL

IC50 (USP28 catalytic domain; [6]): 0.176 ± 0.073 µM
SMILES: O=c1ccc(-c2noc(Cc3cccc(Cl)c3)n2)c[nH]1 [AV-11324–75, 5-(5-(3-chlorobenzyl)-1,2,4-oxadiazol-3-yl)pyridin-2(1H)-one]
blockage of USP28 labeling by covalent probe (western blot) [1]: good dose-dependent inhibition and prevention of probe labeling

IC50 (USP7 catalytic domain): 3.83 ± 1.6 µM
SMILES: CC(C)c1[nH]nc2c1C1(C(=O)Nc3ccccc31)C(C#N)=C(N)O2 (centres unmarked) [AV-9606–41, 6’-amino-3’-isopropyl-2-oxo-2’H-spiro[indoline-3,4’-pyrano[2,3-c]pyrazole]-5’-carbonitrile]
inhibition of full-length USP7 (full-length USP7): no inhibition of full-length protein; also recorded: no activity against a full-length protein
activity against USP8 in expansion set screen (USP8 [5]): inactive against USP8
activity against USP7 in expansion set screen (USP7): active against USP7

IC50 (USP7 catalytic domain; read-out: IC50 ± SEM, USP7, kinetic Ub-Rho assay, 12-point dose-response, mean ± SEM (n)): 4.68 ± 1.05 µM
SMILES: Cc1nn(-c2ccccc2)c2c1C1(C(=O)Nc3ccccc31)N1C(=N2)Sc2ccccc21 (centres unmarked) [AV-9606–27, 3-methyl-1-phenyl-1H-spiro[benzo[4,5]thiazolo[3,2-a]pyrazolo[3,4-d]pyrimidine-4,3’-indolin]-2’-one]

IC50 (USP28 catalytic domain; [6]): 4.33 ± 1.08 µM
SMILES: O=C1c2ccccc2NC2(C(=O)Nc3ccc(Br)cc32)N1c1ccccc1 (centres unmarked) [AV-9606–99, 5-bromo-3’-phenyl-1’H-spiro[indoline-3,2’-quinazoline]-2,4’(3’H)-dione]

More lines, now with the values behind:

SMILES: O=c1ccc(-c2noc(Cc3ccc(Cl)c(Cl)c3)n2)c[nH]1 [AV-9606–180, 5-(5-(3,4-dichlorobenzyl)-1,2,4-oxadiazol-3-yl)pyridin-2(1H)-one]
IC50 (USP28 catalytic domain; IC50, USP28): ≤ 0.1 µM
potency relative to AZ1 (USP28 catalytic domain): approximately 10 fold
blockage of probe labeling of USP28 (USP28 in HEK293T lysates): strong inhibition of USP28
blockage of USP28 labeling by covalent probe (western blot) [1]: good dose-dependent inhibition and prevention of probe labeling

SMILES: CC(C)NS(=O)(=O)c1cccc2c(NC(=O)[C@H](Cc3ccccc3)NC(=O)c3ccccc3)cccc12 [AV-11324–5, (S)-N-(1-((5-(N-isopropylsulfamoyl)naphthalen-1-yl)amino)-1-oxo-3-phenylpropan-2-yl)benzamide]
IC50 (USP30 catalytic domain): 0.275 ± 0.07 µM

SMILES: CCCc1nc2sc3c(NCCc4ccc(OC)c(OC)c4)ncnc3c2c2c1CCC2 [bin-01–07-07, N-(3,4-dimethoxyphenethyl)-4-propyl-2,3-dihydro-1H-cyclopenta[4’,5’]pyrido[3’,2’:4,5]thieno[3,2-d]pyrimidin-7-amine]
IC50 (USP28 catalytic domain; IC50, USP28): ≤ 0.1 µM
IC50 (USP28 catalytic domain; [6]): 0.046 ± 0.017 µM
potency relative to AZ1 (USP28 catalytic domain): approximately 10 fold
blockage of probe labeling of USP28 (USP28 in HEK293T lysates): strong inhibition of USP28
blockage of USP28 labeling by covalent probe (western blot) [1]: good dose-dependent inhibition and prevention of probe labeling

SMILES: Cc1ccc(S(=O)(=O)N(C)C)cc1NC(=O)Cc1ccc(Cl)c(Cl)c1 [AV-9606–129, 2-(3,4-dichlorophenyl)-N-(5-(N,N-dimethylsulfamoyl)-2-methylphenyl)acetamide]
IC50 (USP28 catalytic domain; [6]): 0.402 ± 0.197 µM

SMILES: COc1ccc(C(=O)COC(=O)c2ccccc2NS(=O)(=O)c2ccc(O)c([N+](=O)[O-])c2)cc1 [Compound Z56965384]
increase in IC50 value with Ubiquitin-AMC versus Ub-Rho (USP8 [2]): 3–10 fold
IC50 (USP10 catalytic domain): 26.6 ± 4.69 µM
inhibition of off-target DUB USP8 (USP8 catalytic domain): confirmed inhibition
increase in IC50 value with Ubiquitin-AMC versus Ub-Rho (USP10): 3–10 fold

SMILES: OCCNCc1cc(Br)ccc1OCc1ccc(F)c(C(F)(F)F)c1 [AZ1]
blockage of probe labeling of USP25 [3]: strongly blocked labeling of USP25
blockage of probe labeling of USP28 (USP28 in HEK293T lysates): little impact on USP28
activity toward other DUBs detected [4]: did not exhibit activity toward any other DUBs
